Tested on: Rattus norvegicus
Assay: In vivo inhibition of PAF induced hypotension in rats after intravenous administration
Assay type: functional
Conditions: read-out: ID50 (the source's name)
Outline: (§1)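 Male Sprague-Dawley rats (180–220 g) were anesthetized with pentobarbital (50 mg/kg ip), with carotid blood pressure recorded. Compound was given iv in saline (1 mL/kg) via a femoral vein 3 min before PAF (0.5 µg/kg iv). Controls received vehicle. Percent inhibition of hypotension versus controls gave ID50 by linear regression over ≥4 doses, each the mean of ≥2 experiments.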

Structure (SMILES) | ED50 [mg/kg]
CCCCCCCCCCCCCCCCCCNC(=O)OCC(COC(=O)N(Cc1cccc[n+]1CC)C(C)=O)OC.[Cl-] (centres undefined) [CV-6209] | 0.0078

Species: Oryctolagus cuniculus
Assay: In vitro inhibition of platelet aggregation (rabbit) induced by PAF
Assay type: functional
Conditions: not given
Outline: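 Aggregation of platelet-rich plasma, obtained by spinning blood at 250 g for 10 min at 4 °C. The PRP was diluted with platelet-poor plasma (3000 g, 10 min) to […]. Aggregation was triggered with C18-PAF at 1.5 × 10⁻⁸ M and read on an aggregometer. IC50 was taken by linear regression from one curve of ≥4 concentrations, each the mean of 1–3 experiments.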

Structure (SMILES) | IC50 [nM]
CCCCCCCCCCCCCCCCCNC(=O)OCCSCCOC(=O)N(Cc1cccc[n+]1CC)C(C)=O [listing 1 of 3 here] | 12
CCCCCCCCCCCCCCCCCCNC(=O)OCC(COC(=O)N(Cc1cccc[n+]1CC)C(C)=O)OC.[I-] (centres undefined) | 11
CCCCCCCCCCCCCCCCCNC(=O)OCCSCCOC(=O)N(Cc1cccc[n+]1CC)C(C)=O [listing 2 of 3 here] | 8.6
CCCCCCCCCCCCCCCCCNC(=O)OCCSCCOC(=O)N(Cc1cccc[n+]1CC)C(C)=O [listing 3 of 3 here] | 5.6

Same assay, conditions: Oryctolagus cuniculus

Structure (SMILES) | IC50 [nM]
CCCCCCCCCCCCCCCNC(=O)OCC1CCC(COC(=O)N(Cc2cccc[n+]2CC)C(C)=O)O1.[I-] (centres undefined) | 72
CCCCCCCCCCCCCCCCCNC(=O)OCCOCCOC(=O)N(Cc1cccc[n+]1C)C(C)=O | 55
CCCCCCCCCCCCCCCCCCNC(=O)OCCSCCOC(=O)N(Cc1cccc[n+]1CC)C(C)=O.[I-] | 5.9
CCCCCCCCCCCCCCCCCCOCCOCCOC(=O)N(Cc1cccc[n+]1CC)C(C)=O.[I-] | 22
CCCCCCCCCCCCCCCCCCCCOC(=O)N(Cc1cccc[n+]1CC)C(C)=O.[I-] | 160
CCCCCCCCCCCCCCCCCCNC(=O)OCC(COC(=O)N(Cc1cccc[n+]1CC)C(C)=O)OC.[Cl-] (centres undefined) [CV-6209] | 12
CCCCCCCCCCCCCCCCCNC(=O)OCCOCCOC(=O)N(Cc1cccc[n+]1CC)C(C)=O | 17
CCCCCCCCCCCCCCCNC(=O)OCCOCCOC(=O)N(Cc1cccc[n+]1CCC)C(C)=O | 230
CCCCCCCCCCCCCCCNC(=O)OCCCCCOC(=O)N(Cc1cccc[n+]1CC)C(C)=O | 24
CCCCCCCCCCCCCCCCOCCSCCOC(=O)N(Cc1cccc[n+]1CC)C(C)=O | 5.1
CCCCCCCCCCCCCCCNC(=O)OCCOCCOC(=O)N(Cc1cccc[n+]1CC)C(C)=O | 22
CC[n+]1ccccc1CN(C(C)=O)C(=O)OCCOCCOC(=O)NCC1CCCCC1 | 2000
CCCCCCCCCCCCCCCCCCNC(=O)OCCCOC(=O)N(Cc1cccc[n+]1CC)C(C)=O.[I-] | 23
CCCCCCCCCCCCCCCCCCNC(=O)OCCOCCOC(=O)N(Cc1cccc[n+]1CC)C(C)=O.[I-] | 18
CCCCCCCCCCCCCCCCCNC(=O)OCCSCCOC(=O)N(Cc1cccc[n+]1CC)C(=O)CCCCCCCCCCCCCCC.[I-] | 8700
CCCCCCCCCCCCCCCCCNC(=O)OCCSCCOC(=O)N(Cc1cccc[n+]1CC)C(=O)C(C)(C)C.[I-] | 150
CCCCCCCCCCCCCCCNC(=O)OCCOCCOC(=O)N(Cc1cccc[n+]1CC)C(=O)OCC | 23
CCCCCCCCCCCCCCCNC(=O)OCCOCCOCCOC(=O)N(Cc1cccc[n+]1CC)C(C)=O.[I-] | 12

Structure (SMILES) | IC50 [nM]
CCCCCCCCCCCCCCCCNC(=O)OCCSCCOC(=O)N(Cc1cccc[n+]1CC)C(C)=O.[I-] | 14
CCCCCCCCCCCCCCCNC(=O)OCC1COC(COC(=O)N(Cc2cccc[n+]2CC)C(C)=O)O1.[I-] (centres undefined) | 7.5
CCCCCCCCCCCCCCCNC(=O)OCCOCCOC(=O)CCCCC[n+]1ccsc1.Cc1ccc(S(=O)(=O)[O-])cc1 | 12000
CCSCCOC(=O)N(Cc1cccc[n+]1CC)C(C)=O.[I-] | 190
CCCCCCCCCCCCCCCCCCCCCCOC(=O)N(Cc1cccc[n+]1CC)C(C)=O.[I-] | 1400
CCCCCCCCCCCCCCCNC(=O)OCCSCCOC(=O)N(Cc1cccc[n+]1CC)C(C)=O.[I-] | 8.4
CCCCCCCCCCCCCCCCCNC(=O)OCCSCCOC(=O)N(Cc1cccc[n+]1CC)C(=O)OCC.[I-] | 18
CC[n+]1ccccc1CN(C(C)=O)C(=O)OCCOCCOC(=O)C(C)(C)C.[I-] | 1700
CCCCCCCCCCCCCCCCCCOC(=O)N(Cc1cccc[n+]1CC)C(C)=O.[I-] | 870
CCCCCCCCCCCCCCCCCNC(=O)OCC[S+]([O-])CCOC(=O)N(Cc1cccc[n+]1CC)C(C)=O.[I-] (centres undefined) | 27
CCCCCCCCCCCCCCCCCCOCCSCCOC(=O)N(Cc1cccc[n+]1CC)C(C)=O | 15
CCCCCCCCCCCCCCCCCNC(=O)OCCOCCOC(=O)N(Cc1cccc[n+]1CC)C(=O)OCC | 8.8
CCCCCCCCCCCCCCCCCNC(=O)OCCS(=O)(=O)CCOC(=O)N(Cc1cccc[n+]1CC)C(C)=O.[I-] | 11
CCCCCCCCCCCCCCCCCNC(=O)OCCSCCOC(=O)N(Cc1cccc[n+]1CC)C(=O)c1ccccc1OC.[I-] | 9.1
CCOC(=O)N(Cc1cccc[n+]1CC)C(C)=O.[I-] | 24000
CC[n+]1ccccc1CN(C(C)=O)C(=O)OCCOCCOC(=O)NCCCc1ccccc1 | 1300
CCCCCCCCCCCCCCCNC(=O)OCC1OCC(COC(=O)N(Cc2cccc[n+]2CC)C(C)=O)O1.[I-] (centres undefined) | 26

Tested on: Rattus norvegicus
Assay: In vivo inhibition of PAF induced hypotension in rats after intravenous administration.
Assay type: functional
Conditions: read-out: ID50 (the source's name)
Outline: as §1

Structure (SMILES) | ED50 [mg/kg]
CCCCCCCCCCCCCCCNC(=O)OCC1CCC(COC(=O)N(Cc2cccc[n+]2CC)C(C)=O)O1.[I-] (centres undefined) | 0.098
CCCCCCCCCCCCCCCCCCNC(=O)OCCSCCOC(=O)N(Cc1cccc[n+]1CC)C(C)=O.[I-] | 0.015
CCCCCCCCCCCCCCCCCCOCCOCCOC(=O)N(Cc1cccc[n+]1CC)C(C)=O.[I-] | 0.024
CCCCCCCCCCCCCCCCCCCCOC(=O)N(Cc1cccc[n+]1CC)C(C)=O.[I-] | 0.33
CCCCCCCCCCCCCCCCCCNC(=O)OCCCOC(=O)N(Cc1cccc[n+]1CC)C(C)=O.[I-] | 0.02
CCCCCCCCCCCCCCCCCCNC(=O)OCCOCCOC(=O)N(Cc1cccc[n+]1CC)C(C)=O.[I-] | 0.019
CCCCCCCCCCCCCCCCCCNC(=O)OCC(COC(=O)N(Cc1cccc[n+]1CC)C(C)=O)OC.[I-] (centres undefined) | 0.011
CCCCCCCCCCCCCCCCCNC(=O)OCCSCCOC(=O)N(Cc1cccc[n+]1CC)C(=O)CCCCCCCCCCCCCCC.[I-] | > 5
CCCCCCCCCCCCCCCCCNC(=O)OCCSCCOC(=O)N(Cc1cccc[n+]1CC)C(=O)C(C)(C)C.[I-] | 0.33
CCCCCCCCCCCCCCCNC(=O)OCCOCCOCCOC(=O)N(Cc1cccc[n+]1CC)C(C)=O.[I-] | 0.028
CCCCCCCCCCCCCCCCNC(=O)OCCSCCOC(=O)N(Cc1cccc[n+]1CC)C(C)=O.[I-] | 0.01
CCCCCCCCCCCCCCCNC(=O)OCC1COC(COC(=O)N(Cc2cccc[n+]2CC)C(C)=O)O1.[I-] (centres undefined) | 0.085
CCCCCCCCCCCCCCCNC(=O)OCCOCCOC(=O)CCCCC[n+]1ccsc1.Cc1ccc(S(=O)(=O)[O-])cc1 | > 5
CCSCCOC(=O)N(Cc1cccc[n+]1CC)C(C)=O.[I-] | 0.37
CCCCCCCCCCCCCCCCCCCCCCOC(=O)N(Cc1cccc[n+]1CC)C(C)=O.[I-] | 0.53
CCCCCCCCCCCCCCCNC(=O)OCCSCCOC(=O)N(Cc1cccc[n+]1CC)C(C)=O.[I-] | 0.04
CCCCCCCCCCCCCCCCCNC(=O)OCCSCCOC(=O)N(Cc1cccc[n+]1CC)C(=O)OCC.[I-] | 0.028
CC[n+]1ccccc1CN(C(C)=O)C(=O)OCCOCCOC(=O)C(C)(C)C.[I-] | > 5
CCCCCCCCCCCCCCCCCCOC(=O)N(Cc1cccc[n+]1CC)C(C)=O.[I-] | 0.17
CCCCCCCCCCCCCCCCCNC(=O)OCC[S+]([O-])CCOC(=O)N(Cc1cccc[n+]1CC)C(C)=O.[I-] (centres undefined) | 0.025
CCCCCCCCCCCCCCCCCNC(=O)OCCS(=O)(=O)CCOC(=O)N(Cc1cccc[n+]1CC)C(C)=O.[I-] | 0.019
CCCCCCCCCCCCCCCCCNC(=O)OCCSCCOC(=O)N(Cc1cccc[n+]1CC)C(=O)c1ccccc1OC.[I-] | 0.019
CCOC(=O)N(Cc1cccc[n+]1CC)C(C)=O.[I-] | > 5
CCCCCCCCCCCCCCCNC(=O)OCC1OCC(COC(=O)N(Cc2cccc[n+]2CC)C(C)=O)O1.[I-] (centres undefined) | 0.11

From ChEMBL document CHEMBL1125800, “Design of potent linear PAF antagonists” (J Med Chem, 1991)
